ERAP1 HTS inh: human ERAP1 aminopeptidase inhibitors, primary screen, biochemical, single point, plate reader. inhibition, % at 10.7 µM. recombinant ERAP1, Leu-AMC fluorescence, 60 min. Endoplasmic reticulum aminopeptidase 1 (Homo sapiens), Q9NZ08. 340,000 tested, 0.15% active;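 active = mean replicate inhibition of at least 30%, or all replicates individually reaching that 30% level; inactive = mean below 30% and not every replicate reaching it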;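 also: 0% = neutral control wells and 100% = L-leucinethiol positive control wells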
rRNA inh HTS: reduced GFP signal of wild-type E. coli, primary screen, bacterial rRNA inhibitor project, GFP/RFP fluorescence, OD600, single point | E. coli WT GFP vs humanized-ribosome RFP mutants, 24 h; stronger effect = lower value; DMSO median 0, no signal -100 | GFP signal change (wild-type ribosome), % (no concentration beside the values) | 350,000 tested, 1.6% active;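 active = significant combined selectivity score with lowered wild-type GFP, culture density cut under 30%, mutant RFP and density less affected; inactive = any of these conditions unmet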
S100A4 inh HTS: inhibitors of S100A4-myosin IIA peptide binding, primary screen, biochemical, fluorescence polarization, TAMRA-MyoIIA peptide; Protein S100-A4 (Homo sapiens), P26447; inhibition, % at 10.7 µM; 360,000 tested, 0.14% active;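 active = mean inhibition of at least 70% across replicates, with every replicate also reaching that level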
Target sequence (P26447 whole entry, looked up): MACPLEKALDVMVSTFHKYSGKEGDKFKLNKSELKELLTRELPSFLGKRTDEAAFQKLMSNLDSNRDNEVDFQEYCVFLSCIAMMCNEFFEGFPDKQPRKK
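Material: human S100A4 monomer with TAMRA-labelled myosin IIA peptide; buffer or medium: HEPES pH 7.2 with CaCl2, KCl, NaCl, DTT, Triton; compound dosing: one concentration per compound; schedule: 5 min incubation before reading; benchmarks: neutral control DMSO, positive control TFP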
F508del corr: F508del CFTR correction, initial screen, CFBE line, single point | CFBE cells, YFP halide quenching; stimulated with forskolin plus potentiator P3; % fluorescence drop versus neutral controls | activity (quench increase), % at 7.58 µM | 350,000 tested, 0.36% active | AID 720511, 2013;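 active = mean added fluorescence quench of at least 8% versus neutral control, with both replicates also reaching 8%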;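 also: cells transiently co-express mutant CFTR-F508del with the halide-sensitive YFP; corrector assay measuring rescue of mutant channel to the surface after 24 h compound exposure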
SIRT5 inh: SIRT5 desuccinylase inhibitors, primary screen, biochemical, fluorescence imaging, single point, set 5; 330,000 tested, 1.1% active; Purified SirT5, succinyl-peptide AMC, trypsin-coupled fluorescence; NAD-dependent protein deacylase sirtuin-5, mitochondrial (Homo sapiens), Q9NXA8; inhibition, % at 15 µM; in the data active = inhibition above about 15%
Target sequence (Q9NXA8 whole entry, looked up): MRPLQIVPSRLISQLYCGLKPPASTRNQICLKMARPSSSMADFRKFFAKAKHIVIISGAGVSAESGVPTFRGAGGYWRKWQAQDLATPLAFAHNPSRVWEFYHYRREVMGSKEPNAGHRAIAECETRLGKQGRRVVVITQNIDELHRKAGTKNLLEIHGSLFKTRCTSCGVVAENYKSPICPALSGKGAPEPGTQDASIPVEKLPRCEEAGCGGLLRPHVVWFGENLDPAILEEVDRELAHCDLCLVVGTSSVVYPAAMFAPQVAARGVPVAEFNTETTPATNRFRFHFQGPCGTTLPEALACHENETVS
An asterisk follows results filed as active; u = inconclusive; x = no result shown. An excerpt weighted towards active compounds, which were near 3.1% of everything screened.

SMILES | ERAP1 HTS inh | rRNA inh HTS | S100A4 inh HTS | F508del corr | SIRT5 inh
O=C(C1CCOCC1)N1[C@H](CO)[C@H]2c3ccccc3NC[C@H]21 | 1.2 | 2.4 | -7.9 | -0.7 | 0.9
CC=Cc1ccc2n(c1=O)C[C@H]1[C@H](CO)[C@@H](C(=O)Nc3ccccc3)N(CC3CCCC3)[C@@H]21 (mixture of isomers) | 2.7 | -3.6 | -3.7 | x | 1.3
COc1cccc(S(=O)(=O)N[C@H]2CC[C@H](CCNC(=O)Cc3ccncc3)O[C@@H]2CO)c1 | 2.9 | 0.3 | 3.3 | 0.9 | 15.8*
CN1C(=O)c2cc(NC(=O)Nc3ccccc3F)ccc2OC[C@@H]2O[C@@H](CC(=O)O)CC[C@H]21 | x | 6.6 | x | 0.0 | x
O=C1NC(Cc2ccc(O)cc2)c2nc3ccc(F)cc3c(=O)n2-c2cc3ccccc3cc21 (stereo unspecified) | -0.6 | -10.6 | 4.9 | 0.1 | 28.8*
O=C(c1cc(=O)c2ccccc2o1)N1CCN(c2ccccc2F)CC1 | 1.7 | -9.6 | -3.8 | 2.7 | 3.0
COC(=O)COc1ccc(S(=O)(=O)NCCC2=CCCCC2)cc1C | -0.4 | -21.0* | 4.1 | 0.9 | -2.6
Clc1ccc(OC2CCN(Cc3nc(CC4CC4)no3)CC2)cc1 | -0.7 | -28.6 | 1.8 | 2.7 | -2.6
C[C@@H]1CN([C@@H](C)CO)C(=O)c2cc(NC(=O)CCC(F)(F)F)ccc2O[C@H]1CN(C)Cc1ccc(C(=O)O)cc1 | -0.3 | 9.0 | 8.4 | -3.6 | -0.7
CCOC(=O)C1C(=O)C=C(c2cccs2)CC1c1ccccc1 (stereo unspecified) | -1.0 | -28.4* | -7.1 | x | 6.3
CCc1cc2c3c([nH]c2cc1S(=O)(=O)N1CCC2(CC1)OCCO2)CCCC3=O | 2.9 | -26.1* | -5.9 | -2.8 | 0.9
C[C@H](CO)N1C[C@H](C)[C@H](CN(C)C(=O)C2CCCCC2)OCCCC[C@H](C)Oc2ccc(NS(=O)(=O)c3ccc(F)cc3)cc2C1=O | 3.8 | -1.7 | -4.6 | 0.8 | 3.7
COc1ccc(S(=O)(=O)Nc2cccc3c2O[C@@H](CN(C)Cc2ccc(C(F)(F)F)cc2)[C@H](C)CN([C@@H](C)CO)C3=O)cc1 | 1.6 | -2.5 | -4.5 | 0.9 | 5.1
N#C[C@@H]1[C@@H](c2ccc(-c3ccccc3)cc2)[C@H](CO)N1C(=O)Cc1ccccc1 | 1.3 | -20.7 | u | 1.9 | 2.5
O=C(NNC(=O)c1cccc2ccccc12)c1cccc(Br)c1 | -0.2 | -21.9* | -3.8 | -0.2 | -0.2
COc1cccc(NC(=O)N2CC(=O)N3[C@H](CO)[C@@H](c4ccc(C#CCC5CCCC5)cc4)[C@@H]3C2)c1 | -0.7 | 1.3 | -1.5 | 3.7 | 23.6*
Cc1ccc(C)c(CSc2nc3[nH]ncc3c(=O)[nH]2)c1 | 0.3 | 2.6 | 3.7 | 16.5* | 1.7
CCn1cc(C(=O)O)c(=O)c2cnc(N3CCN(C(=S)Nc4ccc(F)cc4)CC3)nc21 | 3.1 | -47.4 | 9.9 | 4.4 | -1.3
COc1ccccc1N(C)S(=O)(=O)c1ccc(C(=O)Nc2nccs2)cc1 | 0.1 | -33.2 | -2.9 | 26.6* | -1.5
COc1ccccc1C(=O)NNC(=O)c1nn(Cc2ccccc2)c(=O)c2ccccc12 | 0.4 | -23.9* | 18.9 | 0.4 | -2.9
COc1ccc(S(=O)(=O)N(C)C[C@@H]2Oc3ncccc3C(=O)N([C@H](C)CO)C[C@@H]2C)cc1 | 42.5* | -0.7 | -5.5 | -0.1 | -3.2
Cc1noc(C)c1S(=O)(=O)Nc1ccc2c(c1)C(=O)N([C@@H](C)CO)C[C@@H](C)[C@H](CN(C)C(=O)Nc1ccc(F)cc1)O2 | x | 2.0 | x | -2.1 | x
Cc1ccc(Cl)cc1N1CCN(C(=O)Cc2c(C(=O)O)[nH]c3ccccc23)CC1 | 0.4 | -30.4* | -0.4 | 2.3 | 3.1
COc1ccc(CCNC(=O)[C@@H](NC(=O)N2CCn3c2nc2ccccc23)C(C)C)cc1OC | 2.7 | -8.7 | -3.2 | 2.8 | -5.0
CN1C(=O)/C(=C/c2cccc(Cl)c2)Sc2ccc(C(=O)N3CCCC3)cc21 | -2.4 | -35.0* | -0.5 | 3.7 | 6.9
SMILES | ERAP1 HTS inh | rRNA inh HTS | S100A4 inh HTS | F508del corr | SIRT5 inh
C[C@H]1CN([C@@H](C)CO)C(=O)c2cc(NC(=O)CCN3CCOCC3)ccc2O[C@@H]1CN(C)Cc1ccc(-c2ccccc2)cc1 | -2.7 | -0.8 | 13.6 | -0.6 | -6.5
CNC[C@H]1Oc2ncc(-c3cccc(C(=O)N(C)C)c3)cc2C(=O)N([C@H](C)CO)C[C@H]1C | 3.5 | 1.3 | 1.5 | -1.6 | 3.5
Cc1ccc2nc(N)nnc2c1 | 3.2 | 2.2 | -4.6 | -0.6 | 1.8
Nc1nc2cc3c(cc2cc1C(=O)NCCc1c[nH]c2ccccc12)OCO3 | -10.6 | -25.0* | -2.4 | 0.7 | 2.7
O=C(O)c1cc([N+](=O)[O-])ccc1NCCc1ccccc1 | 6.4 | -42.1* | -7.2 | -0.1 | 0.6
C[C@@H]1CCCCO[C@H](CN(C)Cc2ccc(C(F)(F)F)cc2)[C@H](C)CN([C@@H](C)CO)C(=O)c2cc(NS(=O)(=O)c3ccc(F)cc3)ccc2O1 | -1.4 | 0.2 | 10.9 | 4.5 | -0.5
CC(=O)N1CC(C)Sc2ccc(S(=O)(=O)NCc3ccc(F)cc3)cc21 (stereo unspecified) | -1.8 | -25.6* | 6.0 | -0.3 | -0.5
CCN(c1ccccc1)S(=O)(=O)c1ccc(OC)c(NC(=O)c2ccco2)c1 | -1.7 | -19.2* | -0.6 | 3.1 | x
CCC(=O)N1CCc2cc(Br)cc(S(=O)(=O)N(C)c3ccc(OC)cc3OC)c21 | -3.4 | -30.1* | 2.7 | 3.1 | 5.0
O=C(C[C@H]1C=C[C@@H](NC(=O)C2CCC2)[C@H](CO)O1)NCCCN1CCOCC1 | -1.0 | -1.7 | 8.2 | -0.7 | 0.3
CCc1nc2ccc(C(=O)N3CCN(CC)CC3)cc2nc1CC | -1.8 | 31.4 | -25.0 | 2.2 | -1.4
CCOc1ccc(N(CC(=O)NCC2CCCO2)C(=O)CCC(=O)Nc2nccs2)cc1 (stereo unspecified) | -4.1 | 8.0 | -0.2 | 2.0 | 16.7*
COCCNC(=O)C[C@@H]1CC[C@@H]2[C@H](COc3ccc(NC(=O)c4cc(C)on4)cc3C(=O)N2C)O1 | 1.9 | 2.7 | -2.3 | 0.4 | -5.8
CCCN1C[C@@H](C)[C@H](OC)CN(C)C(=O)c2ccc(NC(=O)Nc3c(C)noc3C)cc2OC[C@H]1C | x | 2.9 | -16.6 | 4.8 | 3.3
Cc1cccc(-c2ccc([C@H]3[C@H](CO)N4C(=O)CN(C(=O)CN5CCOCC5)C[C@@H]34)cc2)c1 | -1.8 | 3.5 | 15.4 | 3.3 | -1.8
CCCn1nc(Oc2nc(N(C)C)nc(N(C)C)n2)ccc1=O | -0.8 | 23.5 | -3.9 | -1.0 | 19.3*
c1ccc(-c2nc3c4ccccc4ccn3c2CN2CCOCC2)cc1 | x | -28.8* | -1.5 | -3.6 | -3.5

Compound activity from PubChem BioAssay.
